Measurements published in ChEMBL document CHEMBL3526002, “Tissue distribution and identification of radioactivity components at elimination phase after oral administration of [¹⁴C]CS-1036, an α-amylase inhibitor, to rats” (Drug Metab Dispos, 2013).

Key:
Thymus [1] = test: Drug uptake in albino F344/DuCrlCrlj rat thymus at 5 mg/kg, po after 336 hrs by liquid scintillation counting; format: ADME, organism-based; set-up: dose 5 mg/kg, dosed compound name [14C]CS-1036, route oral; conditions: in vivo
Heart = test: Drug uptake in albino F344/DuCrlCrlj rat heart at 5 mg/kg, po after 72 hrs by liquid scintillation counting; format: ADME, organism-based; set-up: dose 5 mg/kg, dosed compound name [14C]CS-1036, route oral; conditions: in vivo
Stomach = test: Drug uptake in albino F344/DuCrlCrlj rat stomach assessed as ng equivalent of CS-1036 at 5 mg/kg, po after 168 hrs by liquid scintillation counting; format: ADME, organism-based; set-up: dose 5 mg/kg, dosed compound name [14C]CS-1036, route oral; conditions: in vivo
[2] = Drug uptake in albino F344/DuCrlCrlj rat fat assessed as ng equivalent of CS-1036 at 5 mg/kg, po after 168 hrs by liquid scintillation counting; format: ADME, organism-based, Adipose tissue; set-up: dose 5 mg/kg, dosed compound name [14C]CS-1036, route oral; conditions: in vivo
How it was run: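 Male F344/DuCrlCrlj rats (bought at 7 weeks, acclimatized 5–6 days; 159–167 g; n = 3 per time point) received a single oral dose of [14C]CS-1036 at 5 mg/kg. White adipose tissue was collected after abdominal aortic bleeding at 1, 4, 8, 24, 72, 168 or 336 h. Samples were counted by LSC with external-standard efficiency correction. Results were converted to ng equivalents per g from specific activity and sample weight.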

Pancreas = test: Drug uptake in albino F344/DuCrlCrlj rat pancreas assessed as ng equivalent of CS-1036 at 5 mg/kg, po after 1 hr by liquid scintillation counting; format: ADME, organism-based; set-up: dose 5 mg/kg, dosed compound name [14C]CS-1036, route oral; conditions: in vivo
Spleen [3] = test: Drug uptake in albino F344/DuCrlCrlj rat spleen at 5 mg/kg, po after 336 hrs by liquid scintillation counting; format: ADME, organism-based; set-up: dose 5 mg/kg, dosed compound name [14C]CS-1036, route oral; conditions: in vivo
Cerebrum = test: Drug uptake in albino F344/DuCrlCrlj rat cerebrum at 5 mg/kg, po after 8 hrs by liquid scintillation counting; format: ADME, organism-based; set-up: dose 5 mg/kg, dosed compound name [14C]CS-1036, route oral; conditions: in vivo
How it was run: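 Single oral [14C]CS-1036 at 5 mg/kg was given to male rats (159–167 g; n = 3). Cerebrum was collected after aortic bleeding at 1, 4, 8, 24, 72, 168 or 336 h, weighed, and homogenized in 2 volumes of saline. A 0.5 ml aliquot was solubilized in Soluene-350 and counted by LSC with external-standard correction. Results are in ng equivalent/g tissue from specific activity and sample weight.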

[4] = Drug uptake in albino F344/DuCrlCrlj rat brown fat at 5 mg/kg, po after 4 hrs by liquid scintillation counting; format: ADME, organism-based, Brown adipose tissue; set-up: dose 5 mg/kg, dosed compound name [14C]CS-1036, route oral; conditions: in vivo
[5] = Drug uptake in albino F344/DuCrlCrlj rat bone marrow assessed as ng equivalent of CS-1036 at 5 mg/kg, po after 24 hrs by liquid scintillation counting; format: ADME, organism-based; set-up: dose 5 mg/kg, dosed compound name [14C]CS-1036, route oral; conditions: in vivo
[6] = Drug uptake in albino F344/DuCrlCrlj rat testis assessed as ng equivalent of CS-1036 at 5 mg/kg, po after 336 hrs by liquid scintillation counting; format: ADME, organism-based; set-up: dose 5 mg/kg, dosed compound name [14C]CS-1036, route oral; conditions: in vivo
[7] = Drug uptake in albino F344/DuCrlCrlj rat trachea assessed as ng equivalent of CS-1036 at 5 mg/kg, po after 1 hr by liquid scintillation counting; format: ADME, organism-based; set-up: dose 5 mg/kg, dosed compound name [14C]CS-1036, route oral; conditions: in vivo
[8] = Drug uptake in albino F344/DuCrlCrlj rat eyeball at 5 mg/kg, po after 1 hr by liquid scintillation counting; format: ADME, organism-based; set-up: dose 5 mg/kg, dosed compound name [14C]CS-1036, route oral; conditions: in vivo
Adrenal gland [9] = test: Drug uptake in albino F344/DuCrlCrlj rat adrenal gland assessed as ng equivalent of CS-1036 at 5 mg/kg, po after 336 hrs by liquid scintillation counting; format: ADME, organism-based; set-up: dose 5 mg/kg, dosed compound name [14C]CS-1036, route oral; conditions: in vivo
[10] = Drug uptake in albino F344/DuCrlCrlj rat trachea assessed as ng equivalent of CS-1036 at 5 mg/kg, po after 168 hrs by liquid scintillation counting; format: ADME, organism-based; set-up: dose 5 mg/kg, dosed compound name [14C]CS-1036, route oral; conditions: in vivo
Spleen [11] = test: Drug uptake in albino F344/DuCrlCrlj rat spleen assessed as ng equivalent of CS-1036 at 5 mg/kg, po after 24 hrs by liquid scintillation counting; format: ADME, organism-based; set-up: dose 5 mg/kg, dosed compound name [14C]CS-1036, route oral; conditions: in vivo
Adrenal gland [12] = test: Drug uptake in albino F344/DuCrlCrlj rat adrenal gland assessed as ng equivalent of CS-1036 at 5 mg/kg, po after 72 hrs by liquid scintillation counting; format: ADME, organism-based; set-up: dose 5 mg/kg, dosed compound name [14C]CS-1036, route oral; conditions: in vivo
[13] = Drug uptake in albino F344/DuCrlCrlj rat skeletal muscle assessed as ng equivalent of CS-1036 at 5 mg/kg, po after 168 hrs by liquid scintillation counting; format: ADME, organism-based, Muscle tissue; set-up: dose 5 mg/kg, dosed compound name [14C]CS-1036, route oral; conditions: in vivo
Thymus [14] = test: Drug uptake in albino F344/DuCrlCrlj rat thymus assessed as ng equivalent of CS-1036 at 5 mg/kg, po after 1 hr by liquid scintillation counting; format: ADME, organism-based; set-up: dose 5 mg/kg, dosed compound name [14C]CS-1036, route oral; conditions: in vivo
[15] = Drug uptake in albino F344/DuCrlCrlj rat eyeball assessed as ng equivalent of CS-1036 at 5 mg/kg, po after 72 hrs by liquid scintillation counting; format: ADME, organism-based; set-up: dose 5 mg/kg, dosed compound name [14C]CS-1036, route oral; conditions: in vivo
Plasma = test: Drug metabolism in albino F344/DuCrlCrlj rat plasma protein assessed as unbound parent compound and metabolite M1 level at 10 mg/kg, po administered for 5 days by liquid scintillation counting; format: ADME, organism-based; set-up: dose 10 mg/kg, dosed compound name [14C]CS-1036, route oral; conditions: in vivo, 120 h
How it was run: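 Male F344/DuCrlCrlj rats (n = 3) received oral [14C]CS-1036 at 10 mg/kg/day for 5 days at 24-h intervals, with food freely available. Plasma was taken from the abdominal aorta 24 h after the fifth dose and pooled. It was precipitated with acetonitrile, and the pellets were washed with 0.4 M TCA, 80% methanol and 30% ether/ethanol until washes were below twice background. Pellets were HCl-hydrolysed, and recovered radioactivity was counted by LSC.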

Cerebellum [16] = test: Drug uptake in albino F344/DuCrlCrlj rat cerebellum at 5 mg/kg, po after 8 hrs by liquid scintillation counting; format: ADME, organism-based; set-up: dose 5 mg/kg, dosed compound name [14C]CS-1036, route oral; conditions: in vivo
Zone of skin = test: Drug uptake in albino F344/DuCrlCrlj rat skin at 5 mg/kg, po after 168 hrs by liquid scintillation counting; format: ADME, organism-based; set-up: dose 5 mg/kg, dosed compound name [14C]CS-1036, route oral; conditions: in vivo
[17] = Drug uptake in albino F344/DuCrlCrlj rat testis at 5 mg/kg, po after 336 hrs by liquid scintillation counting; format: ADME, organism-based; set-up: dose 5 mg/kg, dosed compound name [14C]CS-1036, route oral; conditions: in vivo
[18] = Drug uptake in albino F344/DuCrlCrlj rat bone marrow at 5 mg/kg, po after 72 hrs by liquid scintillation counting; format: ADME, organism-based; set-up: dose 5 mg/kg, dosed compound name [14C]CS-1036, route oral; conditions: in vivo
[19] = Drug uptake in albino F344/DuCrlCrlj rat thyroid gland assessed as ng equivalent of CS-1036 at 5 mg/kg, po after 24 hrs by liquid scintillation counting; format: ADME, organism-based; set-up: dose 5 mg/kg, dosed compound name [14C]CS-1036, route oral; conditions: in vivo
Cerebellum [20] = test: Drug uptake in albino F344/DuCrlCrlj rat cerebellum at 5 mg/kg, po after 72 hrs by liquid scintillation counting; format: ADME, organism-based; set-up: dose 5 mg/kg, dosed compound name [14C]CS-1036, route oral; conditions: in vivo
Harderian gland = test: Drug uptake in albino F344/DuCrlCrlj rat harderian gland at 5 mg/kg, po after 8 hrs by liquid scintillation counting; format: ADME, organism-based; set-up: dose 5 mg/kg, dosed compound name [14C]CS-1036, route oral; conditions: in vivo
[21] = Drug uptake in albino F344/DuCrlCrlj rat testis at 5 mg/kg, po after 72 hrs by liquid scintillation counting; format: ADME, organism-based; set-up: dose 5 mg/kg, dosed compound name [14C]CS-1036, route oral; conditions: in vivo
Large intestine = test: Drug uptake in albino F344/DuCrlCrlj rat large intestine assessed as ng equivalent of CS-1036 at 5 mg/kg, po after 4 hrs by liquid scintillation counting; format: ADME, organism-based; set-up: dose 5 mg/kg, dosed compound name [14C]CS-1036, route oral; conditions: in vivo
[22] = Drug uptake in albino F344/DuCrlCrlj rat thyroid gland assessed as ng equivalent of CS-1036 at 5 mg/kg, po after 168 hrs by liquid scintillation counting; format: ADME, organism-based; set-up: dose 5 mg/kg, dosed compound name [14C]CS-1036, route oral; conditions: in vivo
Small intestine = test: Drug uptake in albino F344/DuCrlCrlj rat small intestine at 5 mg/kg, po after 8 hrs by liquid scintillation counting; format: ADME, organism-based; set-up: dose 5 mg/kg, dosed compound name [14C]CS-1036, route oral; conditions: in vivo
[23] = Drug uptake in albino F344/DuCrlCrlj rat brown fat assessed as ng equivalent of CS-1036 at 5 mg/kg, po after 24 hrs by liquid scintillation counting; format: ADME, organism-based, Brown adipose tissue; set-up: dose 5 mg/kg, dosed compound name [14C]CS-1036, route oral; conditions: in vivo

C[C@H]1O[C@@H](O[C@H]2[C@H](O)[C@@H](O)[C@@H](O[14C@H]3[14C@H](O)[14CH2]N[14C@@H]3[14CH2]O)O[C@@H]2CO)[C@H](O)[C@@H](O)[C@@H]1O
Radiolabel recovery (Thymus [1]): 5.1 ngequiv/g
Radiolabel recovery (Heart): 27.5 ngequiv/g
Radiolabel recovery (Stomach): 11.2 ngequiv/g
Radiolabel recovery [2]: 64 ngequiv/g
Radiolabel recovery (Pancreas): 11 ngequiv/g
Radiolabel recovery (Spleen [3]): 7.81 ngequiv/g
Radiolabel recovery (Cerebrum): 9.08 ngequiv/g
Radiolabel recovery [4]: 25.8 ngequiv/g
Radiolabel recovery [5]: 19 ngequiv/g
Radiolabel recovery [6]: 2.06 ngequiv/g
Radiolabel recovery [7]: 7.4 ngequiv/g
Radiolabel recovery [8]: 17.7 ngequiv/g
Radiolabel recovery (Adrenal gland [9]): 8.2 ngequiv/g
Radiolabel recovery [10]: 10.4 ngequiv/g
Radiolabel recovery (Spleen [11]): 10.4 ngequiv/g
Radiolabel recovery (Adrenal gland [12]): 30.3 ngequiv/g
Radiolabel recovery [13]: 4.5 ngequiv/g
Radiolabel recovery (Thymus [14]): 2.1 ngequiv/g
Radiolabel recovery [15]: 1.72 ngequiv/g
Radiolabel recovery (Plasma): 11.3%
Radiolabel recovery (Cerebellum [16]): 8.3 ngequiv/g
Radiolabel recovery (Zone of skin): 53.3 ngequiv/g
Radiolabel recovery [17]: 6.02 ngequiv/g
Radiolabel recovery [18]: 98.9 ngequiv/g
Radiolabel recovery [19]: 20 ngequiv/g
Radiolabel recovery (Cerebellum [20]): 9.8 ngequiv/g
Radiolabel recovery (Harderian gland): 55.9 ngequiv/g
Radiolabel recovery [21]: 24.9 ngequiv/g
Radiolabel recovery (Large intestine): 6620 ngequiv/g
Radiolabel recovery [22]: 29.9 ngequiv/g
Radiolabel recovery (Small intestine): 121 ngequiv/g
Radiolabel recovery [23]: 63 ngequiv/g
